The record followed here is article PMC8116641 (Archives of Virology, 2021).

The CC50 is the concentration that lowers cell viability or growth by half. A high value points to lower toxicity to the cells.

Series [1] can be described thus: Cytotoxicity assay, microtetrazolium test. The note with it: dog, MDCK cells. It counts as cell-based. The method, boiled down: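 MDCK cells were exposed for 48 h at 36°C in 5% CO2 to threefold serial dilutions of test compound in MEM, in triplicate. After two PBS washes, cells were incubated for 1 h with MTT ([…] in PBS). The formazan was dissolved in DMSO and OD was read at 535 nm. OD was plotted against concentration to calculate CC50.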

Series [2] concerns influenza A virus A/Puerto Rico/8/34 (H1N1) (PR8 (H1N1)). In words: microbe, parasite or virus in culture. The series is classed as cell-based. To be noted: for IC50: Influenza A virus, H1N1|PR8, MDCK, read-out: IC50 (50% virus-inhibiting concentration).
Series [3] deals with influenza A virus A/California/07/09 (H1N1)pdm09 (Cal (H1N1)pdm09). The series is described as follows: microbe, parasite or virus in culture. It counts as cell-based. The note with it: for IC50: read-out: IC50 (50% inhibitory concentration).
Series [4] concerns influenza A virus A/Aichi/2/68 (H3N2) (Aichi (H3N2)). In words: microbe, parasite or virus in culture. The series is classed as cell-based. To be noted: for IC50: read-out: IC50 (50% inhibitory concentration).
Series [5] concerns influenza A viruses (H1, H1pdm09, and H3 subtypes). The series is described as follows: microbe, parasite or virus in culture. The note with it: read-out: IC50 value (depending on the virus). It counts as cell-based.
The test system of series [6] is influenza A virus PR8 (H1N1). It counts as cell-based.
Series [7] has as its target receptor-binding activity of viral HA of influenza A virus PR8 (H1N1) (Influenza A virus, UniProt P03452). It counts as biochemical.

Molecules are shown by their SMILES. Entries after “also recorded” stand apart in the source; their conditions may differ. Read-outs that look alike come from different tables or passages of the source.

receptor-binding activity of viral HA of influenza A virus PR8 (H1N1), sequence (P03452 18-343 limits assumed): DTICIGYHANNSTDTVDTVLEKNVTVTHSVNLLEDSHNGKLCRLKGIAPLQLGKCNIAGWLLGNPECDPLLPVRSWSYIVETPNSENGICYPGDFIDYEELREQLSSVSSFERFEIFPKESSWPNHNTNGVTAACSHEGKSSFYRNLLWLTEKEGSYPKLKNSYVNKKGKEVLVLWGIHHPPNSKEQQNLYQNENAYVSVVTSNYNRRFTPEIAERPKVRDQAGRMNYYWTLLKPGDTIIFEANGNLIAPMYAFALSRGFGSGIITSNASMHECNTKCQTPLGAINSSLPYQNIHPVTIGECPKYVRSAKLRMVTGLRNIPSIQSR
receptor-binding activity of viral HA of influenza A virus PR8 (H1N1), sequence (P03452 344-565 limits assumed): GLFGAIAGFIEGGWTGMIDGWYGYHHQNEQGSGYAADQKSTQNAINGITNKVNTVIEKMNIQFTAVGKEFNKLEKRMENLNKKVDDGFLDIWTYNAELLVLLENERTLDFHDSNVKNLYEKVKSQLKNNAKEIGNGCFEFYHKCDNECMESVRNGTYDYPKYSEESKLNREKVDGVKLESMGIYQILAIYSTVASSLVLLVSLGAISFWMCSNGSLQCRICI

In series [1], `CC1(C)[C@H]2CC[C@]1(C)[C@H](OC(=O)C[N+](C)(C)C)C2.[I-]` [10a, N,N,N-Trimethyl-2-oxo-2-((1S,2R,4S)-1,7,7-trimethylbicyclo[2.2.1]heptan-2-yloxy)ethanaminium iodide] returned a cytotoxic concentration (CC50) at 48 h of 1310 ± 126 µM. For the same molecule, the “SI (selectivity index, CC50/IC50)” value was found to be 546 in series [2], 78 in series [3] and 142 in series [4]. Also, the IC50 in series [2] was 2.4 ± 0.4 µM; in series [3] (Influenza A virus, H1N1, MDCK), 16.9 µM; in series [3], 16.8 ± 3.1 µM; in series [4], 9.2 ± 1.3 µM; in series [5], 2.4 to 16.8 µM. Besides, the “Infectious activity of the virus when compound is added late” value in series [6] was “not statistically different from the control values”. For the same molecule, the “Time of addition at which the compound is most effective” value in series [6] was “most effective when added at the early stages of the viral life cycle; also recorded: most effective when added within 0–2 hours after infection”. Also, the “Effect on hemagglutination titer of the virus” value in series [7] is given as “did not change this value”.

Consider `CC1(C)[C@H]2CC[C@]1(C)[C@H](OC(=O)CCC[N+](C)(C)C)C2` [10c, N,N,N-Trimethyl-4-oxo-4-((1S,2R,4S)-1,7,7-trimethylbicyclo[2.2.1]heptan-2-yloxy)butan-1-aminium iodide], for which half-maximal cytotoxicity in series [1] (CC50 at 48 h) was put at 264 ± 15 µM. Besides, in series [2], the IC50 is above 117 µM.

As to `CC[N+](C)(CC)CC(=O)O[C@H]1C[C@@H]2CC[C@@]1(C)C2(C)C.[I-]` [11a, N,N-Diethyl-N-methyl-2-oxo-2-((1S,2S,4S)-1,7,7-trimethylbicyclo[2.2.1]heptan-2-yloxy)ethanaminium iodide], the 50% cytotoxic concentration (CC50) at 48 h in series [1] came out at 850 ± 38 µM. For the same molecule, in series [2], the “SI (selectivity index, CC50/IC50)” value was 3 and the IC50 was 316 ± 40 µM.

In the case of `CC[N+](C)(CC)CCC(=O)O[C@H]1C[C@@H]2CC[C@@]1(C)C2(C)C` [11b, N,N-Diethyl-N-methyl-3-oxo-3-((1S,2S,4S)-1,7,7-trimethylbicyclo[2.2.1]heptan-2-yloxy)propan-1-aminium iodide], the CC50 at 48 h in series [1] turned out to be 69 ± 6 µM. In series [2], the IC50 is above 37 µM.

The molecule `NC12CC3CC(CC(C3)C1)C2` [Amantadine, reference compound] came in with a CC50 at 48 h in series [1] of 284 ± 21 µM. In series [2], the “SI (selectivity index, CC50/IC50)” value came out at 4 and the IC50 amounted to 64.2 ± 4.7 µM.

The molecule `CC(N)C1C[C@@H]2CC[C@H]1C2` (stereo partly drawn) [Deitiforine, reference compound] displayed a CC50 at 48 h in series [1] of 1270 ± 81 µM.

Consider `NC(=O)c1ncn([C@@H]2O[C@H](CO)[C@@H](O)[C@H]2O)n1` [Ribavirin, reference compound], for which the CC50 at 48 h in series [1] was above 2000 µM. Besides, the results for the “SI (selectivity index, CC50/IC50)” value in series [2], in series [3] and in series [4] were above 81, 61 and 52, respectively. For the same molecule, the IC50 in series [2] is 24.6 µM; in series [3] (Influenza A virus, H1N1, MDCK) it was 35 ± 4.6 µM; in series [4] (Influenza A virus, H3N2, MDCK), 41 ± 3.9 µM.

`CC(N)C12CC3CC(CC(C3)C1)C2` (stereo not drawn) [Rimantadine, reference compound] displayed a CC50 at 48 h in series [1] of 335 ± 27 µM. In series [2], the “SI (selectivity index, CC50/IC50)” value was found to be 5 and the IC50 was determined as 67 ± 4.9 µM.

The molecule `CC1(C)[C@@H]2CC[C@@]1(C)/C(=N/CC[N+](C)(C)C)C2.[I-]` [compound 6, N,N,N-Trimethyl-2-((E)-((1R,4R)-1,7,7-trimethylbicyclo[2.2.1]heptan-2-ylidene)amino)ethanaminium iodide] returned a CC50 at 48 h in series [1] above 2100 µM. In series [2], the “SI (selectivity index, CC50/IC50)” value is given as above 18 and the IC50 stood at 115 ± 10 µM.

The molecule `CC1(C)[C@@H]2CC[C@@]1(C)/C(=N/CCC[N+](C)(C)C)C2.[I-]` [compound 7, N,N,N-Trimethyl-3-((E)-((1R,4R)-1,7,7-trimethylbicyclo[2.2.1]heptan-2-ylidene)amino)propan-1-aminium iodide] yielded a CC50 at 48 h in series [1] above 1990 µM. In series [2], the “SI (selectivity index, CC50/IC50)” value is listed as above 14 and the IC50 stood at 144 ± 12 µM.
